# Data from ChEMBL document CHEMBL4190388, “Discovery and Optimization of Indolyl-Containing 4-Hydroxy-2-Pyridone Type II DNA Topoisomerase Inhibitors Active against Multidrug Resistant Gram-negative Bacteria” (J Med Chem, 2018).
# What was measured:
# Acinetobacter baumannii [1] = experiment: Antibacterial activity against wild type Acinetobacter baumannii by broth microdilution method; assay type: functional
# Summary of the method: (§1)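 MICs were determined by CLSI broth methods, except that organisms were grown in brain–heart–infusion medium. The panel comprised wild-type and resistant E. coli and A. baumannii strains, including 12 strains whose details are given by reference.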
# Escherichia coli [2] = experiment: Antibacterial activity against quinolone resistance Escherichia coli isolate ELZ4251 harboring gyrA/parC mutant by CLSI M100-S17 protocol based method; assay type: functional
# Mus musculus [3] = experiment: Volume of distribution at steady state in CD1 mouse plasma at 10 mg/kg, iv by LC-MS/MS analysis; assay type: ADME, organism-based; settings: in vivo
# Acinetobacter baumannii [4] = experiment: Antibacterial activity against wild type Acinetobacter baumannii ATCC BAA-747 by CLSI M100-S17 protocol based method; assay type: functional
# Acinetobacter baumannii [5] = experiment: Antibacterial activity against carbapenem resistant Acinetobacter baumannii by broth microdilution method; assay type: functional; settings: Acinetobacter baumannii; for MIC: read-out: MIC; summary of the method: as §1
# Acinetobacter baumannii [6] = experiment: Antibacterial activity against fluoroquinolone resistant Acinetobacter baumannii isolate MMX2240 by CLSI M100-S17 protocol based method; assay type: functional
# Escherichia coli [7] = experiment: Antibacterial activity against fluoroquinolone resistant Escherichia coli SKM18 by CLSI M100-S17 protocol based method; assay type: functional
# Klebsiella pneumoniae = experiment: Antibacterial activity against wild type Klebsiella pneumoniae ATCC 35657 by CLSI M100-S17 protocol based method; assay type: functional
# Escherichia coli [8] = experiment: Antibacterial activity against wild type Escherichia coli ATCC 25922 in presence of HSA by CLSI M100-S17 protocol based method; assay type: functional
# Escherichia coli [9] = experiment: Antibacterial activity against wild type Escherichia coli by broth microdilution method; assay type: functional; summary of the method: as §1
# Mus musculus [10] = experiment: AUC (0 to 24 hrs) in CD1 mouse plasma at 10 mg/kg, iv by LC-MS/MS analysis; assay type: ADME, organism-based; parameters: time < 24 hr, dose 10 mg/kg, route intravenous; settings: in vivo
# Summary of the method: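 CD-1 mice given a single 10 mg/kg iv dose (n = 3), in either 10% DMSO plus 1% Tween 80 in pH 8.0 phosphate buffer or 20% (2-hydroxypropyl)-β-cyclodextrin in pH 4.0 citrate buffer; plasma exposure measured.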
# Escherichia coli [11] = experiment: Antibacterial activity against beta-lactam resistant Escherichia coli by broth microdilution method; assay type: functional; settings: Escherichia coli; for MIC: read-out: MIC; summary of the method: as §1
# Escherichia coli [12] = experiment: Antibacterial activity against aminoglycoside resistant Escherichia coli by broth microdilution method; assay type: functional; settings: Escherichia coli; for MIC: read-out: MIC; summary of the method: as §1
# Acinetobacter baumannii [13] = experiment: Antibacterial activity against quinolone resistant Acinetobacter baumannii by broth microdilution method; assay type: functional; settings: Acinetobacter baumannii; for MIC: read-out: MIC; summary of the method: as §1
# [14] = Fraction unbound in mouse plasma at 1 uM by equilibrium dialysis method; assay type: ADME, cell-free
# Escherichia coli [15] = experiment: Antibacterial activity against multidrug resistant Escherichia coli by broth microdilution method; assay type: functional; settings: Escherichia coli; for MIC: read-out: MIC; summary of the method: as §1
# Escherichia coli [16] = experiment: Antibacterial activity against quinolone resistant Escherichia coli by broth microdilution method; assay type: functional; settings: Escherichia coli; for MIC: read-out: MIC; summary of the method: as §1
# Mus musculus [17] = experiment: Terminal half life in CD1 mouse plasma at 10 mg/kg, iv by LC-MS/MS analysis; assay type: ADME, organism-based; settings: in vivo
# Acinetobacter baumannii [18] = experiment: Antibacterial activity against multidrug resistant Acinetobacter baumannii by broth microdilution method; assay type: functional; settings: Acinetobacter baumannii; for MIC: read-out: MIC; summary of the method: as §1
# [19] = Oral bioavailability in CD1 mouse plasma by LC-MS/MS analysis; assay type: ADME, organism-based
# Escherichia coli [20] = experiment: Antibacterial activity against wild type Escherichia coli ATCC 25922 by CLSI M100-S17 protocol based method; assay type: functional
# Acinetobacter baumannii [21] = experiment: Antibacterial activity against aminoglycoside resistant Acinetobacter baumannii by broth microdilution method; assay type: functional; settings: Acinetobacter baumannii; for MIC: read-out: MIC; summary of the method: as §1
# Acinetobacter baumannii [22] = experiment: Antibacterial activity against beta-lactam resistant Acinetobacter baumannii by broth microdilution method; assay type: functional; settings: Acinetobacter baumannii; for MIC: read-out: MIC; summary of the method: as §1
# Escherichia coli [23] = experiment: Selectivity ratio of MIC for wild type Escherichia coli ATCC 25922 in presence of HSA to MIC for wild type Escherichia coli ATCC 25922; assay type: functional
# [24] = Inhibition of His tagged Escherichia coli ATCC 25922 DNA gyrase A expressed in Escherichia coli BL21 (DE3) pLysS cells assessed as reduction in enzyme-mediated supercoiling of relaxed plasmid DNA pNO1 after 30 mins in presence of biotinylated TFO1 by fluorescence assay
# [25] = Inhibition of Escherichia coli DNA topoisomerase 4 assessed as reduction in decatenation activity using kinetoplast concatenated DNA as substrate after 30 mins by picogreen dye based fluorescence assay
smiles,measurement,setting,value
Cn1c(CN2CCCC2)cc2cc3c(cc21)CCCc1c-3[nH]c(=O)c(C(=O)O)c1O,MIC50,Acinetobacter baumannii [1],2 µg/mL
same,MIC90,Acinetobacter baumannii [1],16 µg/mL
same,MIC,Escherichia coli [2],1.6 µg/mL
same,Vdss,Mus musculus [3],8.1 L/kg
same,MIC,Acinetobacter baumannii [4],0.78 µg/mL
same,MIC50,Acinetobacter baumannii [5],2 µg/mL
same,MIC90,Acinetobacter baumannii [5],16 µg/mL
same,MIC,Acinetobacter baumannii [5],0.12 to 16 µg/mL
same,MIC,Acinetobacter baumannii [6],1.6 µg/mL
same,MIC,Escherichia coli [7],0.78 µg/mL
same,MIC,Klebsiella pneumoniae,0.78 µg/mL
same,MIC,Escherichia coli [8],6.3 µg/mL
same,MIC90,Escherichia coli [9],0.5 µg/mL
same,AUC,Mus musculus [10],4050 ng·h/mL
same,MIC90,Escherichia coli [11],0.5 µg/mL
same,MIC,Escherichia coli [11],0.12 to 0.5 µg/mL
same,MIC90,Escherichia coli [12],0.5 µg/mL
same,MIC,Escherichia coli [12],0.12 to 0.5 µg/mL
same,MIC50,Acinetobacter baumannii [13],2 µg/mL
same,MIC90,Acinetobacter baumannii [13],16 µg/mL
same,MIC,Acinetobacter baumannii [13],0.12 to 16 µg/mL
same,Fu,[14],0.11
same,MIC90,Escherichia coli [15],0.5 µg/mL
same,MIC,Escherichia coli [15],0.12 to 0.5 µg/mL
same,MIC90,Escherichia coli [16],0.5 µg/mL
same,MIC,Escherichia coli [16],0.12 to 0.5 µg/mL
same,beta t1/2,Mus musculus [17],2.8 h
same,MIC50,Acinetobacter baumannii [18],2 µg/mL
same,MIC90,Acinetobacter baumannii [18],16 µg/mL
same,MIC,Acinetobacter baumannii [18],0.12 to 16 µg/mL
same,bioavailability,[19],33%
same,MIC,Escherichia coli [20],0.78 µg/mL
same,MIC50,Acinetobacter baumannii [21],2 µg/mL
same,MIC90,Acinetobacter baumannii [21],16 µg/mL
same,MIC,Acinetobacter baumannii [21],0.12 to 16 µg/mL
same,MIC50,Acinetobacter baumannii [22],2 µg/mL
same,MIC90,Acinetobacter baumannii [22],16 µg/mL
same,MIC,Acinetobacter baumannii [22],0.12 to 16 µg/mL
Cn1c(CNC2(C)CCC2)cc2cc3c(cc21)CCCc1c-3[nH]c(=O)c(C(=O)O)c1O,Vdss,Mus musculus [3],7.1 L/kg
same,MIC,Acinetobacter baumannii [4],0.5 µg/mL
same,MIC,Acinetobacter baumannii [6],1 µg/mL
same,MIC,Escherichia coli [7],1 µg/mL
same,Ratio,Escherichia coli [23],4 - 16
same,MIC,Klebsiella pneumoniae,1 µg/mL
same,MIC,Escherichia coli [8],7.8 µg/mL
same,AUC,Mus musculus [10],4580 ng·h/mL
same,Fu,[14],0.047
same,beta t1/2,Mus musculus [17],3.1 h
same,bioavailability,[19],65%
same,MIC,Escherichia coli [20],1 µg/mL
CCNCc1cc2cc(-c3[nH]c(=O)c(C(=O)O)c(O)c3CC)ccc2n1C,MIC50,Acinetobacter baumannii [1],2 µg/mL
same,MIC90,Acinetobacter baumannii [1],16 µg/mL
same,MIC,Escherichia coli [2],3.1 µg/mL
same,MIC,Acinetobacter baumannii [4],0.78 µg/mL
same,MIC50,Acinetobacter baumannii [5],2 µg/mL
same,MIC90,Acinetobacter baumannii [5],16 µg/mL
same,MIC,Acinetobacter baumannii [5],0.5 to 32 µg/mL
same,MIC,Acinetobacter baumannii [6],6.3 µg/mL
same,IC50,[24],0.3 µM
same,MIC,Escherichia coli [7],1.6 µg/mL
same,MIC,Klebsiella pneumoniae,0.39 µg/mL
same,MIC,Escherichia coli [8],1.6 µg/mL
same,MIC50,Escherichia coli [9],1 µg/mL
same,MIC90,Escherichia coli [9],4 µg/mL
same,MIC50,Escherichia coli [11],1 µg/mL
same,MIC90,Escherichia coli [11],4 µg/mL
same,MIC,Escherichia coli [11],0.25 to 4 µg/mL
same,MIC50,Escherichia coli [12],1 µg/mL
same,MIC90,Escherichia coli [12],4 µg/mL
same,MIC,Escherichia coli [12],0.25 to 4 µg/mL
same,MIC50,Acinetobacter baumannii [13],2 µg/mL
same,MIC90,Acinetobacter baumannii [13],16 µg/mL
same,MIC,Acinetobacter baumannii [13],0.5 to 32 µg/mL
same,MIC50,Escherichia coli [15],1 µg/mL
same,MIC90,Escherichia coli [15],4 µg/mL
same,MIC,Escherichia coli [15],0.25 to 4 µg/mL
same,MIC50,Escherichia coli [16],1 µg/mL
same,MIC90,Escherichia coli [16],4 µg/mL
same,MIC,Escherichia coli [16],0.25 to 4 µg/mL
same,MIC50,Acinetobacter baumannii [18],2 µg/mL
same,MIC90,Acinetobacter baumannii [18],16 µg/mL
same,MIC,Acinetobacter baumannii [18],0.5 to 32 µg/mL
same,MIC,Escherichia coli [20],0.39 µg/mL
same,IC50,[25],3.3 µM
same,MIC50,Acinetobacter baumannii [21],2 µg/mL
same,MIC90,Acinetobacter baumannii [21],16 µg/mL
same,MIC,Acinetobacter baumannii [21],0.5 to 32 µg/mL
same,MIC50,Acinetobacter baumannii [22],2 µg/mL
same,MIC90,Acinetobacter baumannii [22],16 µg/mL
same,MIC,Acinetobacter baumannii [22],0.5 to 32 µg/mL
